Data as given in the EternaBench riboswitch data.

Test system: MS2 coat protein
Test: apparent Kd, MS2 coat protein; higher = weaker binding; RNA-MaP array; FMN 200 µM where present
How it was run: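 Green signal was scaled to red-channel RNA signal and control-cluster median Fmax, and the apparent Kd was taken as the median of filtered per-cluster binding-curve fits. The binding series used SNAP-549-labelled MS2 coat protein from 0.7 or 1.5 nM, doubling to 3 µM, on designs transcribed by stalled E. coli RNA polymerase on Illumina sequencing-chip clusters. Each series ran without and then with constant ligand in 100 mM Tris-HCl pH 7.5, 80 mM KCl, 4 mM MgCl2, BSA, DTT, yeast tRNA and Tween-20.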

[1] = designed as: OFF switch for flavin mononucleotide, no ligand
[2] = ligand present: flavin mononucleotide, designed as: OFF switch for flavin mononucleotide
[3] = designed as: ON switch for flavin mononucleotide, no ligand
[4] = ligand present: flavin mononucleotide, designed as: ON switch for flavin mononucleotide

| Sequence | apparent Kd [1] | apparent Kd [2] | apparent Kd [3] | apparent Kd [4] |
| --- | --- | --- | --- | --- |
| AAAUUUAACGAAGGAUAUGGAUACAUGAGGAUCACCCAUGUAUAUUUUGUGAUCUUGUUUAAGAUCCAGAAGGUCGUAUACAUA | 24 nM | 56.1 nM | – | – |
| AAAUUUAACGAAGGAUAUGGUUACAUGAGGAUCACCCAUGUGUGCCUUGUGAUCUUGUUUAAGUUCCAGAAGGUCGUAUACAUA | 41.7 nM | 183 nM | – | – |
| AACAAGUGAGGAUAUGAUAAUACAACAAACAAACAUCUACAUCAGAAGGCACAUGAGGAUCACCCAUGUUAAUC | 22 nM | 27.2 nM | – | – |
| AACAAUCACAUAGGAUAUAGAAUAUUAUAUUUUUACAUGAGGAUCACCCAUGUUUUAUUGGGAUUCUAGAAGGAUGAGUAAUAA | – | – | 162 nM | 90.8 nM |
| AACAAUGGUUAACAUGAGGAUCACCCAUGUUGGAAGCCUUCACAGGAUAUGUAGCGGGCAUACGCACAGAAGGGUGAUCGCGGU | – | – | 37.5 nM | 32.6 nM |
| AACACACAUGAGGAUCACCCAUGUAAAAUUUAGCAAGGAUAUGGGUGCCGUAAUCGGUUACCAGAAGGUGCCUCAC | – | – | 103 nM | 59.8 nM |
| AACAGCUCGUCAGGAUAUAUUAUAAUAAUACGGCAGUUUGUACAUGAGGAUCACCCAUGUUGUAUGUAGAAGGGACGAGCUGAA | 9.86 nM | 8.91 nM | – | – |
| AACAGCUCGUCAGGAUAUAUUUACUUAUAUUGUAUUUAUGUACAUGAGGAUCACCCAUGUUGUUAGUAGAAGGGACGAGCUGAA | 7.42 nM | 7.32 nM | – | – |
| AACAGCUCGUCAGGAUAUAUUUUCUAAUUAUGUAUUUAUGUACAUGAGGAUCACCCAUGUUGUUAGUAGAAGGGACGAGCUGAA | 11.7 nM | 12.1 nM | – | – |
| AACAGGGAUUCAGGAUAUAUUAGCCGAGGCCGCGUAGAAGGGAAAUCCUGACAUGAGGAUCACCCAUGUCGACCCGCCUUCCAC | – | – | 23.1 nM | 22.9 nM |
| AACAGUACAGGAUAUACAUGAGGAUCACCCAUGUGAGAAUUAAGUGGCGUACCACAAUGUAGAAGGGUACUGGA | 77.4 nM | 65.5 nM | – | – |
| AACCCUUGUGUUAGGAUAUGUCACUACCAUAUGCGACAGAAGGAACAUGAGGAUCACCCAUGUGAGUUAGCCAA | 42.8 nM | 91.1 nM | – | – |
| AACCUACAUGAGGAUCACCCAUGUAAGGAUAUGGCAUGAUUUGCGUCAGCCCGUUAAGUUAGAAGGUGCGUCGG | 14.8 nM | 16 nM | – | – |
| AACGAAAGCCAAGGAUAUGCAGGUGACAUGAGGAUCACCCAUGUGGAUUGUGAUCCUUAACUGAUGCAGAAGGUGGAUCUGUUG | 513 nM | 322 nM | – | – |
| AACGAGCAGUAGAAGGGAUGUCUACGGACAUGAGGAUCACCCAUGUUGUGACUCCGAAAGGAGCGUCAGGAUAUACUGCUCAAA | – | – | 8.13 nM | 6.15 nM |
| AACGGGUGGGUAGGAUAUGGCUAUGUCUCAUUGCUAGAAGGACCAGCUGCUACAUGAGGAUCACCCAUGUCGUAGUGCAUCCAG | – | – | 88.2 nM | 13 nM |
| AACUCACAUGAGGAUCACCCAUGUGAGGAUAUGAUACUAUGUACUUCGGUACAUAGUAUCAGAAGGCAUGUGGA | 14.4 nM | 18.9 nM | – | – |
| AACUGACAUGAGGAUCACCCAUGUCAGGAUAUGACUUGAUAGAAAAUAAAAUAUCAUGUCAGAAGGGACAUGGG | 20.2 nM | 18.5 nM | – | – |
| AAGAAAGAAACGCAGGAUAUGCAAAACAAAACAUGAGGAUCACCCAUGUCUUACUUACAAACAAAGCAGAAGGGCGAAAGAAAGAA | – | – | 20.1 nM | 13.2 nM |
| AAGAAGUCAGGAUAUACAUGAGGAUCACCCAUGUAAAAGAAAGAAAAGGGAAAGAAAAGUAGAAGGGACAAGAA | 26.7 nM | 32.2 nM | – | – |
| AAGAAGUCAGGAUAUCCUGCUCGUCACUUGCGUGAUGAGUAGGAGAAGGGACAUGAGGAUCACCCAUGUAAAGU | 51.1 nM | 56.2 nM | – | – |
| AAGACAUGAGGAUCACCCAUGUAAAGACCGGUCAAUCAAUGUGAGGAUAUUCCAUAAUUGAUAGGGAAGAAGGCACUGGGUUGA | – | – | 106 nM | 50.2 nM |
| AAGACAUGAGGAUCACCCAUGUAAAGACCGGUCGAUCAAUGUGAGGAUAUACCAUAAUUGAUAGGGUAGAAGGCACUGGGUUGA | – | – | 168 nM | 128 nM |
| AAGACAUGAGGAUCACCCAUGUAAAGACCGGUCGAUCAAUGUGAGGAUAUUCCAUAAUUGAUAGGGAAGAAGGCACUGGGUUGA | – | – | 177 nM | 130 nM |
| AAGAGUAGAGGAUAUACAUGAGGAUCACCCAUGUAAUCCAGAUAAGGAAGCAUGUCGUGUAGAAGGCUGCAUGA | 15.9 nM | 12.8 nM | – | – |
| AAGAUGCGGAUAGGAUAUGGAAAUUAAUAAAGACCAGAAGGAUUGGUCACACAACAUGAGGAUCACCCAUGUGUGUGUUGUGAA | 13.6 nM | 10.6 nM | – | – |
| AAGAUGCGGGUAGGAUAUGGAGAGAAAGAAAGACCAGAAGGACUGGUCACACAACAUGAGGAUCACCCAUGUGUGUGUUGCGAA | 11.8 nM | 8.91 nM | – | – |
| AAGAUGUAAGGAUAUGCUGCUCGUCACAAAAGUGAUGAGUAGCAGAAGGUACAUGAGGAUCACCCAUGUAGAGA | 31.4 nM | 55.7 nM | – | – |

| Sequence | apparent Kd [1] | apparent Kd [2] | apparent Kd [3] | apparent Kd [4] |
| --- | --- | --- | --- | --- |
| AAGAUGUCAGGAUAUGCUGCUCGUCACUUGCGUGAUGAGUAGCAGAAGGGACAUGAGGAUCACCCAUGUAAAGA | 154 nM | 244 nM | – | – |
| AAGCAUUGGCUUCUCAUCUACAUGAGGAUCACCCAUGUCGGGAGAAGGAGGCGUUGACGAAUAGCCUAGGAUAUCCUAACGUGC | 6.84 nM | 6.99 nM | – | – |
| AAGCCUAAUGAGAAGGUGUGUAUAAAUUAUAUACAAGGAUAUCGGUCAAGCAUGAAAACAUGAGGAUCACCCAUGUUAAGGCUU | – | – | 5.82 nM | 5.51 nM |
| AAGCCUACAAUGGUGUAAUGUACAUGAGGAUCACCCAUGUACAGAAGGUGGAAUGUAAAAGGUGCCAAGGAUAUGUAUGCGGGU | 12.6 nM | 16.4 nM | – | – |
| AAGCGAGGGACAGGAUAUGCGGCGAAACUCGCCGCAGAAGGGUCGACAUGAGGAUCACCCAUGUCCUUACGCUCCAAGUAGUGG | – | – | 101 nM | 250 nM |
| AAGCGAGGGACAGGAUAUGCGGCGGAACUCGCCGCAGAAGGGUCGACAUGAGGAUCACCCAUGUCCUUACGCUCCAAGUAGUGG | – | – | 131 nM | 425 nM |
| AAGCGGGCAGGAUAUGCGUACUCACGGGAAAACUGAAUGGUACAUGAGGAUCACCCAUGUAGAAGGGCUUUGAA | 48.4 nM | 36.3 nM | – | – |
| AAGCUAACCACAGGAUAUCCACAUGAGGAUCACCCAUGUUGCUGAAGAGCAGGAGAAGGGUGGUGGGCAGAGUGCGCUGUCGUG | – | – | 53.5 nM | 8.75 nM |
| AAGGAGUGAGGAUAUGCUGCUCGUCACUUGCGUGAUGAGUAGCAGAAGGCACAUGAGGAUCACCCAUGUAAAGA | 44.9 nM | 54.5 nM | – | – |
| AAGGAUCGAGGAUAUACAUAGAUACAGAUACAUGUAGACGUACAUGAGGAUCACCCAUGUAGAAGGCGAUUAUA | 72.6 nM | 220 nM | – | – |
| AAGGAUCGAGGAUAUACAUAGAUACAGAUUCAUGUAGAACUACAUGAGGAUCACCCAUGUAGAAGGCGAUCCUA | 38.4 nM | 291 nM | – | – |
| AAGGGAUGAGCGUAGGAUAUAGGAGAAGUGACAUGAGGAUCACCCAUGUAAAAGGAGGGAUGAGACUAGAAGGACGAGGUAGGAG | – | – | 107 nM | 125 nM |
| AAGUAAGGAGGAUAUACGUCAUAGACCGCAAUAUGUCAUAGACAUGAGGAUCACCCAUGUAGAAGGCUUUAACA | 34.7 nM | 26.2 nM | – | – |
| AAGUAGAUCCGAGGAUAUACAAUCCGGAAACGGUACAUGAGGAUCACCCAUGUAGAAGGCGGAUCUACAGGUACUAAAGUACCG | 6.33 nM | 9.45 nM | – | – |
| AAGUAGGGAGGAUAUACAUAGAUACAGAUUCGUGUAGAACUACAUGAGGAUCACCCAUGUAGAAGGCCCUAAUA | 18.1 nM | 41.6 nM | – | – |
| AAGUAGUGAGGAUAUACAUGGAUAUACAUUCAUGUGGACCUACAUGAGGAUCACCCAUGUAGAAGGCACUAAUA | 33.8 nM | 28.6 nM | – | – |
| AAGUAUAGAGGAUAUACAUAGAUACAGAUUCAUGUAGAACUACAUGAGGAUCACCCAUGUAGAAGGCUAUACUA | 30.2 nM | 159 nM | – | – |
| AAGUCGCACCAGAAGGGUCAACCAAUAAAUUAGACAGGAUAUGGGCGAUAUGUAUGUCGCGACAUGAGGAUCACCCAUGUCCGG | – | – | 17.7 nM | 6.08 nM |
| AAGUCUGGACGAGGAUAUCAGUUGUAUCUAGCAUCAACAUGAGGAUCACCCAUGUUGCAAUAGGGUGAGAAGGCGUUUGGGCAA | – | – | 150 nM | 20.6 nM |
| AAGUUAGGGAGAGGAUAUUGACAUGAGGAUCACCCAUGUAUUUGGGAGUGUUUACUGAAUUCUUACGAGAAGGCUUACGAAAUU | 344 nM | 259 nM | – | – |
| AAUAAACACACAGGAUAUAGCAUCGUCGGUAUGAACUUAAAGACGACGAUGCUAGAAGGGUGAACACAUGAGGAUCACCCAUGU | – | – | 232 nM | 39.1 nM |
| AAUAAAUAUAAAUUUUAUUUGUCGUAGGAUAUGGGUGACAUGAGGAUCACCCAUGUUGCAGACGACCAGAAGGGCGGCGGAUAU | – | – | 117 nM | 23.2 nM |
| AAUAACAGAGGAUAUACUAUUUUAUGUGUUUGUUAUUUUGAACAUGAGGAUCACCCAUGUAGAAGGCUGAUUAA | 44.4 nM | 43.9 nM | – | – |
| AAUAACAGAGGAUAUACUGUUUUAUGUGUUUAUUGUUUUGAACAUGAGGAUCACCCAUGUAGAAGGCUGAAUAA | 22.6 nM | 23.2 nM | – | – |
| AAUAAGCUAGGAUAUACAUGAGGAUCACCCAUGUGAGGGCACGGCCGGCGCGUUUCCGGUAGAAGGAGUCAUAA | 34.5 nM | 25.2 nM | – | – |
| AAUAAGUGAGGAUAUACGUCUGGACCCGGGAGGGCUAUAUAACAUGAGGAUCACCCAUGUAGAAGGCACAAUAA | 13.9 nM | 15.9 nM | – | – |
| AAUAAUUAGUAAGGAUAUACUAGUGAUUAGCUUGUAGAAGGUACAGUCUUAUGUAUAAUAAAUUAACAUGAGGAUCACCCAUGU | – | – | 11.6 nM | 9.86 nM |
